Assay results published in ChEMBL document CHEMBL5303300, “EUbOPEN Chemogenomics Library - Multiplex” (2023).
“And” between values parts separate entries of the source, which are not always exact repeats. Identical values can stand only once.

Tested on: HEK-293T
Assay: Multiplex assay against HEK293T
Type: toxicity, cell-based
Conditions: human, number of replicates 2
In short: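 With compound added, live cells were imaged on a CQ1 microscope at 37°C and 5% CO2; staining with Hoechst33342, BioTracker Green Microtubule Cytoskeleton Dye, MitoTracker Red and Annexin V Alexa Fluor 680 had been done at seeding. The CellPathfinder machine-learning gating scheme split cells into Hoechst high-intensity objects or normal cells, normal cells into healthy, pyknosed or fragmented nuclei, and pyknosed cells into mitotic or apoptotic. The tubulin, mitochondrial-mass and membrane-permeability phenotypes are per cents of healthy-nucleus cells.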

[1] = 12 h, 1 µM, compound concentration 1 uM
[2] = 12 h, 10 µM, compound concentration 10 uM
[3] = 24 h, 1 µM, compound concentration 1 uM
[4] = 24 h, 10 µM, compound concentration 10 uM
[5] = 48 h, 1 µM, compound concentration 1 uM
[6] = 48 h, 10 µM, compound concentration 10 uM

With `Cc1cn(CCN2CCN(c3ccccc3-c3cc(C#N)cc(C(=O)NCCCN4CCCC4)c3)CC2)c2ccccc12` the “Population Apoptotic (%)” value [1] was 34% and 44%, the “Population Fragmented Nuclei (%)” value [1] was 3% and the “Population Healthy Nuclei (%)” value [1] was 82% and 84%. The “Population Hoechst High Intensity Objects (%)” value [1] was 7% and 6%, the “Population Membrane Permeable-Phenotype (%)” value [1] was 3% and 4% and the “Population Mitochondria Different-Phenotype (%)” value [1] was 26% and 20%. The “Population Mitotic Cells (%)” value [1] was 65% and 55%, the “Population Normal (%)” value [1] was 92% and 93% and the “Population Pyknosed Nuclei (%)” value [1] was 13% and 12%. The “Population Tubulin-Different-Phenotype (%)” value [1] was 72% and 71%, the “Total Cell Count” value [1] was 634 and 574 and the “Population Apoptotic (%)” value [2] was 70% and 65%. For the same compound, the “Population Fragmented Nuclei (%)” value [2] was 2%, the “Population Healthy Nuclei (%)” value [2] was 81% and 78% and the “Population Hoechst High Intensity Objects (%)” value [2] was 5%. For the same compound, the “Population Membrane Permeable-Phenotype (%)” value [2] was 2% and 1%, the “Population Mitochondria Different-Phenotype (%)” value [2] was 71% and 72% and the “Population Mitotic Cells (%)” value [2] was 30% and 34%. For the same compound, the “Population Normal (%)” value [2] was 94%, the “Population Pyknosed Nuclei (%)” value [2] was 16% and 18% and the “Population Tubulin-Different-Phenotype (%)” value [2] was 97% and 94%. The “Total Cell Count” value [2] was 511 and 463, the “Population Apoptotic (%)” value [3] was 46% and 42% and the “Population Fragmented Nuclei (%)” value [3] was 5% and 3%. The “Population Healthy Nuclei (%)” value [3] was 86% and 89%, the “Population Hoechst High Intensity Objects (%)” value [3] was 8% and the “Population Membrane Permeable-Phenotype (%)” value [3] was 3%. The “Population Mitochondria Different-Phenotype (%)” value [3] was 12%, the “Population Mitotic Cells (%)” value [3] was 53% and 57% and the “Population Normal (%)” value [3] was 91%. The “Population Pyknosed Nuclei (%)” value [3] was 7% and 6%, the “Population Tubulin-Different-Phenotype (%)” value [3] was 57% and 51% and the “Total Cell Count” value [3] was 1111 and 826. The “Population Apoptotic (%)” value [4] was 77% and 76%, the “Population Fragmented Nuclei (%)” value [4] was 1% and 3% and the “Population Healthy Nuclei (%)” value [4] was 85% and 79%. The “Population Hoechst High Intensity Objects (%)” value [4] was 9% and 4%, the “Population Membrane Permeable-Phenotype (%)” value [4] was 1% and 2% and the “Population Mitochondria Different-Phenotype (%)” value [4] was 88% and 81%. The “Population Mitotic Cells (%)” value [4] was 22% and 23%, the “Population Normal (%)” value [4] was 90% and 95% and the “Population Pyknosed Nuclei (%)” value [4] was 12% and 16%. The “Population Tubulin-Different-Phenotype (%)” value [4] was 97% and 95%, the “Total Cell Count” value [4] was 524 and 487 and the “Population Apoptotic (%)” value [5] was 16% and 21%. For the same compound, the “Population Fragmented Nuclei (%)” value [5] was 14% and 8%, the “Population Healthy Nuclei (%)” value [5] was 82% and 87% and the “Population Hoechst High Intensity Objects (%)” value [5] was 10% and 8%. The “Population Membrane Permeable-Phenotype (%)” value [5] was 5% and 3%, the “Population Mitochondria Different-Phenotype (%)” value [5] was 1% and 4% and the “Population Mitotic Cells (%)” value [5] was 83% and 78%. The “Population Normal (%)” value [5] was 89% and 91%, the “Population Pyknosed Nuclei (%)” value [5] was 3% and 4% and the “Population Tubulin-Different-Phenotype (%)” value [5] was 27% and 31%. For the same compound, the “Total Cell Count” value [5] was 2524 and 1476, the “Population Apoptotic (%)” value [6] was 65% and 73% and the “Population Fragmented Nuclei (%)” value [6] was 6% and 8%. For the same compound, the “Population Healthy Nuclei (%)” value [6] was 82% and 77%, the “Population Hoechst High Intensity Objects (%)” value [6] was 7% and 11% and the “Population Membrane Permeable-Phenotype (%)” value [6] was 3% and 1%. The “Population Mitochondria Different-Phenotype (%)” value [6] was 57% and 66%, the “Population Mitotic Cells (%)” value [6] was 34% and 26% and the “Population Normal (%)” value [6] was 92% and 88%. The “Population Pyknosed Nuclei (%)” value [6] was 10% and 14%, the “Population Tubulin-Different-Phenotype (%)” value [6] was 90% and 93% and the “Total Cell Count” value [6] was 709 and 587.

`CC1=C(C)C(=O)C(C(CCCCCC(=O)O)c2ccccc2)=C(C)C1=O` (stereo unspecified) [SERATRODAST] was tested, and the “Population Apoptotic (%)” value [1] was 63% and 56%, the “Population Fragmented Nuclei (%)” value [1] was 4% and 5% and the “Population Healthy Nuclei (%)” value [1] was 78% and 82%. For the same compound, the “Population Hoechst High Intensity Objects (%)” value [1] was 12% and 8%, the “Population Membrane Permeable-Phenotype (%)” value [1] was 2% and 0% and the “Population Mitochondria Different-Phenotype (%)” value [1] was 18% and 13%. For the same compound, the “Population Mitotic Cells (%)” value [1] was 36% and 43%, the “Population Normal (%)” value [1] was 87% and 91% and the “Population Pyknosed Nuclei (%)” value [1] was 17% and 12%. The “Population Tubulin-Different-Phenotype (%)” value [1] was 49% and 39%, the “Total Cell Count” value [1] was 511 and 624 and the “Population Apoptotic (%)” value [2] was 47% and 51%. For the same compound, the “Population Fragmented Nuclei (%)” value [2] was 4% and 5%, the “Population Healthy Nuclei (%)” value [2] was 87% and 85% and the “Population Hoechst High Intensity Objects (%)” value [2] was 7%. For the same compound, the “Population Membrane Permeable-Phenotype (%)” value [2] was 4% and 2%, the “Population Mitochondria Different-Phenotype (%)” value [2] was 8% and 11% and the “Population Mitotic Cells (%)” value [2] was 52% and 48%. For the same compound, the “Population Normal (%)” value [2] was 92%, the “Population Pyknosed Nuclei (%)” value [2] was 7% and 9% and the “Population Tubulin-Different-Phenotype (%)” value [2] was 39% and 43%. The “Total Cell Count” value [2] was 857 and 708, the “Population Apoptotic (%)” value [3] was 52% and 55% and the “Population Fragmented Nuclei (%)” value [3] was 6% and 7%. For the same compound, the “Population Healthy Nuclei (%)” value [3] was 79% and 81%, the “Population Hoechst High Intensity Objects (%)” value [3] was 9% and the “Population Membrane Permeable-Phenotype (%)” value [3] was 1%. The “Population Mitochondria Different-Phenotype (%)” value [3] was 3%, the “Population Mitotic Cells (%)” value [3] was 47% and 44% and the “Population Normal (%)” value [3] was 90%. The “Population Pyknosed Nuclei (%)” value [3] was 13% and 10%, the “Population Tubulin-Different-Phenotype (%)” value [3] was 19% and 16% and the “Total Cell Count” value [3] was 827 and 1038. The “Population Apoptotic (%)” value [4] was 28% and 42%, the “Population Fragmented Nuclei (%)” value [4] was 8% and 7% and the “Population Healthy Nuclei (%)” value [4] was 86%. For the same compound, the “Population Hoechst High Intensity Objects (%)” value [4] was 9% and 6%, the “Population Membrane Permeable-Phenotype (%)” value [4] was 6% and 3% and the “Population Mitochondria Different-Phenotype (%)” value [4] was 3% and 4%. For the same compound, the “Population Mitotic Cells (%)” value [4] was 71% and 57%, the “Population Normal (%)” value [4] was 90% and 93% and the “Population Pyknosed Nuclei (%)” value [4] was 4% and 6%. For the same compound, the “Population Tubulin-Different-Phenotype (%)” value [4] was 29% and 35%, the “Total Cell Count” value [4] was 1313 and 975 and the “Population Apoptotic (%)” value [5] was 22% and 13%. The “Population Fragmented Nuclei (%)” value [5] was 15% and 14%, the “Population Healthy Nuclei (%)” value [5] was 81% and 83% and the “Population Hoechst High Intensity Objects (%)” value [5] was 8%. For the same compound, the “Population Membrane Permeable-Phenotype (%)” value [5] was 4% and 5%, the “Population Mitochondria Different-Phenotype (%)” value [5] was 1% and 0% and the “Population Mitotic Cells (%)” value [5] was 77% and 86%. For the same compound, the “Population Normal (%)” value [5] was 91%, the “Population Pyknosed Nuclei (%)” value [5] was 3% and 2% and the “Population Tubulin-Different-Phenotype (%)” value [5] was 5%. For the same compound, the “Total Cell Count” value [5] was 2229 and 2490, the “Population Apoptotic (%)” value [6] was 6% and 13% and the “Population Fragmented Nuclei (%)” value [6] was 25% and 16%. The “Population Healthy Nuclei (%)” value [6] was 73% and 80%, the “Population Hoechst High Intensity Objects (%)” value [6] was 9% and 8% and the “Population Membrane Permeable-Phenotype (%)” value [6] was 11% and 5%. The “Population Mitochondria Different-Phenotype (%)” value [6] was 0%, the “Population Mitotic Cells (%)” value [6] was 93% and 86% and the “Population Normal (%)” value [6] was 91%. For the same compound, the “Population Pyknosed Nuclei (%)” value [6] was 1% and 2%, the “Population Tubulin-Different-Phenotype (%)” value [6] was 15% and 21% and the “Total Cell Count” value [6] was 3510 and 2285.

In the case of `CS(=O)(=O)c1ccc(C(=O)Nc2ccc(F)c(COc3ccc(Br)cc3CNCCO)c2)c(Cl)c1.O=CO`, the “Population Apoptotic (%)” value [1] is reported as 55% and 59%, the “Population Healthy Nuclei (%)” value [1] is reported as 78% and 76% and the “Population Mitotic Cells (%)” value [1] is reported as 44% and 40%. For the same compound, the “Total Cell Count” value [1] was 571 and 534, the “Population Apoptotic (%)” value [2] was 71% and 70% and the “Population Healthy Nuclei (%)” value [2] was 84% and 78%. The “Population Mitotic Cells (%)” value [2] was 28% and 30%, the “Total Cell Count” value [2] was 446 and 461 and the “Population Apoptotic (%)” value [3] was 57% and 61%. For the same compound, the “Population Healthy Nuclei (%)” value [3] was 79% and 77%, the “Population Mitotic Cells (%)” value [3] was 42% and 38% and the “Total Cell Count” value [3] was 845 and 808. For the same compound, the “Population Apoptotic (%)” value [4] was 72% and 81%, the “Population Healthy Nuclei (%)” value [4] was 75% and the “Population Mitotic Cells (%)” value [4] was 28% and 18%. For the same compound, the “Total Cell Count” value [4] was 456, the “Population Apoptotic (%)” value [5] was 30% and 39% and the “Population Healthy Nuclei (%)” value [5] was 79% and 83%. The “Population Mitotic Cells (%)” value [5] was 69% and 60%, the “Total Cell Count” value [5] was 2082 and 1679 and the “Population Apoptotic (%)” value [6] was 82% and 80%. For the same compound, the “Population Healthy Nuclei (%)” value [6] was 75%, the “Population Mitotic Cells (%)” value [6] was 17% and 19% and the “Total Cell Count” value [6] was 675 and 612.
